An excerpt weighted towards active compounds, which were near 6.8% of everything screened.
ALR inh: inhibitors of human sulfhydryl oxidase ALR; P55789; purified ALR, DTT oxidation, H2O2 HRP-luminol luminescence; inhibition, % (test concentration not listed); 290,000 compounds, 3.8% hits; AID 485317;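 active = mean replicate inhibition above about 79%, with every replicate also reaching it, limit read from the data; inconclusive = only one of the two criteria met; inactive = mean below limit and not every replicate reaching it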
Target sequence (P55789 whole entry, looked up): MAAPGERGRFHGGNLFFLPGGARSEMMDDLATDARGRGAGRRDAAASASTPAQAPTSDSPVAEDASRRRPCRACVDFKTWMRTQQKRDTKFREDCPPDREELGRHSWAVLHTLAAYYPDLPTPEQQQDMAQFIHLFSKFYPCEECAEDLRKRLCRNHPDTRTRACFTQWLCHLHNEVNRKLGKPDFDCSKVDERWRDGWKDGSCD
HSF1 activator: increases HSF-1 driven luciferase reporter signal; NIH3T3-HGL HSF-1 luciferase reporter, MG132, 8 h; 100% = twice DMSO control signal; activation, % at 9 µM; 300,000 compounds, 1.7% hits;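 active = mean replicate activation of at least 50% with a set share of replicates each reaching 50%; inconclusive = only one of those two conditions met; inactive = mean below 50% and too few replicates reaching it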
HSF1 inh: HSF1 inhibition; AID 2098; activity change, negative = inhibition, % at 7.5 µM (by protocol); NIH3T3-HGL HSE-luciferase, MG132-induced, luminescence 8 h; hits give low values; 300,000 compounds, 0.77% hits;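 active = more than half of replicate wells show activity change below -50%, luminescence cut by over half; inconclusive = some wells, but at most half, below -50%; inactive = no replicate well below -50%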;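 also: luciferase reports HSF-1 transcriptional activity via heat shock element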
core dimer inh: HCV core protein dimerization inhibition. TR-FRET GST/Flag-core106 dimerization, 1536-well. inhibition, % at 5 µM. 300,000 compounds, 0.33% hits. AID 1899;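 active = inhibition above the mean of all tested compounds plus 3 SD, set per screening campaign, cut at about 45% in these data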
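System: GST-tagged and Flag-tagged HCV core protein residues 1-106 / Input: core106 proteins, GST 13.5 nM and Flag 17 nM / Buffer or medium: KF-containing HEPES buffer, pH 7.45, DTT, CHAPS, BSA / Probe or stimulus: Eu-anti-GST and XL665-anti-Flag labelled anti-tag antibodies / Schedule: 4 h, 22.5 °C incubation / Technique: TR-FRET 671 and 617 nm emission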
PHOSPHO1 inh: inhibitors of human PHOSPHO1 phosphatase; inhibition, % at 13.3 µM; recombinant PHOSPHO1, absorbance phosphatase assay; 290,000 compounds, 1.1% hits; Q8TCT1; in the data active = inhibition above about 60%
Target sequence (Q8TCT1 whole entry, looked up): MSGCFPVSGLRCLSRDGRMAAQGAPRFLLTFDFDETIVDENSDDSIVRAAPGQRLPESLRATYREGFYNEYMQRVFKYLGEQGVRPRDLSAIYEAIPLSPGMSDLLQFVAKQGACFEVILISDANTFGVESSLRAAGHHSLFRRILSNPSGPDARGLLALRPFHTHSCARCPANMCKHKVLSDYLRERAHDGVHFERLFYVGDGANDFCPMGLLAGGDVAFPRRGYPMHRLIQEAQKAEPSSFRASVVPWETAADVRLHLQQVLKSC
AI-2 QS mod: modulators of Vibrio harveyi AI-2 quorum sensing system | Vibrio harveyi JMH597 AI-2 luminescence/OD600 ratio, 9 h; hits give low values; strain lacks LuxN and CqsS sensors; 0 = neutral-control median | 300,000 compounds, 0.4% hits | AID 2094 | activity change, % at 7.5 µM; in the data active = activity change below about -75%, passing the limit was not always enough; inconclusive = no clear call, values can overlap the other calls;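 also: luminescence divided by OD600 gain over 9 h not by final OD600 alone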
Large screens that a line does not name were inactive.

O=C1CCCC(=O)N1c1ccc(O)cc1	none
COc1ccc2ccc(C(C)(C(C)=O)C(=O)OC(C)C)cc2c1 (stereo not given)	none (no result: HSF1 activator, HSF1 inh, core dimer inh, PHOSPHO1 inh, AI-2 QS mod)
C/C(CC(=O)Nc1cccc(Cl)c1Cl)=N\NC(=O)C(=O)N1CCCC1	none
O=C(Nc1ccc(S(=O)(=O)N2CCOCC2)cc1)C1COc2ccccc2O1 (stereo not given)	none
CCCn1c(N)c(C(=O)CSc2nc3ccccc3s2)c(=O)[nH]c1=O	ALR inh 97
C[n+]1c2n(c3ccccc31)N=C(c1ccc(Cl)cc1)CS2	ALR inh 99
COCc1nnc(NS(=O)(=O)c2c(C)cc(C)cc2C)s1	none
COc1cccc(OC)c1C(=O)Nc1cccnc1	none
CCOc1ccccc1NC(=O)NCc1ccc2c(c1)OCO2	none
Cc1ccc(NC(=O)N2CCCc3ccccc32)cc1	none
COc1ccc(-c2c(-c3ccc(O)cc3O)n[nH]c2C)cc1OC	ALR inh 88.4
O=C(CSc1nc2[nH]ncc2c(=O)[nH]1)Nc1ccc(Cl)c(Cl)c1	none (no result: PHOSPHO1 inh)
O=C(CNC(=O)c1ccncc1)N/N=C/c1ccccn1	none
CC1CC(C)CN(C(=O)CSc2nnc(N)s2)C1 (stereo not given)	ALR inh 95.2
COc1ccc(-c2nc(CS(=O)CC(=O)N3CCN(C)CC3)c(C)o2)cc1OC (stereo not given)	ALR inh 98.9
Cc1ccc2nc3c(cc(C(=O)NCc4ccco4)c(=N)n3Cc3ccco3)c(=O)n2c1	core dimer inh 70
O=C(CSc1nc2ccccc2n1Cc1ccccc1)N/N=C/c1ccco1	none (no result: HSF1 activator, HSF1 inh)
CCCCCCCc1nc2c(=O)n(C)c3ccccc3c2o1	PHOSPHO1 inh 63
CCn1c(=O)c2ccccc2n2c(SCC(N)=O)nnc12	none (no result: PHOSPHO1 inh)
CCOC(=O)N1CCC(N2C(=O)c3ccccc3C2Nc2ccc3c(c2)OCCO3)CC1 (stereo not given)	HSF1 inh -69
Clc1ccc(-c2ccc(SCc3ccccn3)nn2)cc1	HSF1 activator 81 (no result: ALR inh)
COc1cc(-c2cc(=O)c3c(O)cc(O)cc3o2)ccc1O	none
O=C(Nc1ncc([N+](=O)[O-])s1)c1ccccc1Br	ALR inh 97
CC(C)NC(=O)CCc1nc2cccnc2n1-c1ccccc1	none
CCOC(=O)/C(=N\Nc1cccc(C(F)(F)F)c1)N1CCOCC1	none
COc1cccc(-n2c(CN3CCN(c4ccccc4)CC3)nc3ccc([N+](=O)[O-])cc3c2=O)c1	none
Oc1ccc(N2CCN(C(c3cccnc3)c3nnnn3Cc3ccccc3)CC2)cc1 (stereo not given)	ALR inh 99
CCOC(=O)c1c(C)c(C(=O)NCc2cccnc2)c(C)n1C	none
Cc1cc(S(=O)(=O)N2CCOCC2)ccc1OCC(=O)Nc1ccc(F)cc1	none
OCc1ccccc1O[C@@H]1O[C@H](CO)[C@@H](O)[C@H](O)[C@H]1O	none
Cc1cccc(C(=O)NNC(=O)CN2C(=O)c3ccccc3C2=O)c1	none
CC(Oc1ccc(Br)cc1)C(=O)NNC(=O)CCN1CCN(c2ccccc2)CC1 (stereo not given)	ALR inh 95, AI-2 QS mod -92 (no result: PHOSPHO1 inh)
CC(C)(C)C(=O)Nc1cccc2[nH]ncc12	none (no result: AI-2 QS mod)
COc1ccc(N2CCN(CC(=O)NCc3ccc(Cl)cc3)CC2)cc1	ALR inh 89
Cc1ccc(S(=O)(=O)CCSc2cccc(C(=O)Nc3ccccc3C(=O)O)c2)cc1	ALR inh 98.7
O=C(Nc1cccc(F)c1)c1ccccc1	none (no result: ALR inh)
O=C(NNC(=S)NC(=O)c1cccc([N+](=O)[O-])c1)c1ccc(Br)cc1	ALR inh 96, AI-2 QS mod -212
CC(C)N1C(=O)S/C(=C\c2ccc(-c3ccc(Cl)c(C(=O)O)c3)o2)C1=O	none
CCNC(=O)N1CCCC(C(=O)c2ccc(C(F)(F)F)cc2)C1 (stereo not given)	none (no result: PHOSPHO1 inh)
COc1c(C(=O)NNC(=O)c2ccccc2)csc1Br	none
COc1ccc(-c2nc(C3CCCCC3)no2)cc1OC	HSF1 activator 81.0
Cc1ccc([N+](=O)[O-])c(-c2n[nH]c(=S)n2-c2cccc(Cl)c2)c1	PHOSPHO1 inh 88
Cc1ccc(COc2ccc3c(c2)OCO3)cc1	HSF1 activator 59
Cc1sc2ncnc(N/N=C/c3ccccc3O)c2c1C	ALR inh 90.7, AI-2 QS mod inconclusive
COc1ccc(C(C)(C)C)cc1NC(=O)COC(=O)C1=NNC(=O)CC1	none (no result: HSF1 activator, HSF1 inh, core dimer inh, PHOSPHO1 inh, AI-2 QS mod)
Cc1ccc(S(=O)(=O)N2CCCCC2)cc1NC(=O)COC(=O)C1CC2C=CC1C2 (stereo not given)	none
CCn1ncc(/C=N\NC(=O)COc2ccccc2)c1C	ALR inh 96
O=C(Nc1nc(-c2cccs2)cs1)c1ccc(Cl)s1	ALR inh 97, HSF1 inh inconclusive
Cc1cccc2sc(NC(=O)C3CCCO3)nc12 (stereo not given)	HSF1 activator 63
COc1ccccc1N1CCN(C(=S)Nc2ccc(F)cc2)CC1	HSF1 inh -73
Cc1cc(OCc2cn3cccnc3n2)ccc1Cl	none (no result: ALR inh)
CC1CCCCC12NC(=O)N(CC(=O)NC1CCCc3ccccc31)C2=O (stereo not given)	none
CNS(=O)(=O)c1cccc2cccnc12	none
COc1cccc(OCC(=O)Nc2cc(NC(=O)COc3cccc(OC)c3)cc(C(=O)O)c2)c1	ALR inh 99
COc1ccc(-c2cc(-c3ccc(OC)cc3)c(C#N)c(SC)n2)cc1	core dimer inh 75.1
O=C(Nc1ccc2c(c1)OCO2)c1cccc2c1C(=O)N(Cc1cccnc1)C2	core dimer inh 54
Clc1ccc(Cl)c(-c2nn3c(Cn4cnc5ccccc54)nnc3s2)c1	none (no result: PHOSPHO1 inh)
CCOC(=O)c1c(C)[nH]c2cc(Br)c(O)cc12	none
COc1ccc2c(c1)c(C(=O)O)c(C)n2-c1ccccc1	none (no result: HSF1 activator, HSF1 inh)
CCC(C)(C)n1nnnc1C(c1ccc2ncccc2c1)N1CCN(c2ccc(O)cc2)CC1 (stereo not given)	ALR inh 100
CCOc1cc(N2CCOCC2)c(OCC)cc1NC(=O)c1cccc(N(C)C)c1	HSF1 inh -51.3
O=C(COC(=O)CC1CC2CCC1C2)NCc1ccc(F)cc1 (stereo not given)	none (no result: HSF1 activator, HSF1 inh, core dimer inh, PHOSPHO1 inh, AI-2 QS mod)
Cc1nc(C#N)c(N/N=C/c2cccc(Cl)c2)o1	ALR inh 97
Cc1ccc(NC(=O)N/C=C/c2ccco2)c(C)c1	none
O=C1/C(=C/c2ccc(O)cc2)SC(=S)N1CC1CCCO1 (stereo not given)	ALR inh 99
CCC1CCCCN1c1ccc([N+](=O)[O-])cc1/C=N/NC(=O)Cn1c2ccccc2c(=O)c2ccccc21 (stereo not given)	core dimer inh 47
CC(NC(=O)Cc1cccs1)C(c1cccs1)N1CCN(c2ccccc2)CC1 (stereo not given)	ALR inh 96.4 (no result: PHOSPHO1 inh)
